In one test the test system is SK-MEL-2. The test is described as follows: Cytotoxicity against human SK-MEL-2 cells assessed as growth inhibition after 72 hrs by SRB assay. It counts as functional. The conditions noted are these: Homo sapiens, SK-MEL-2, 72 h; read-out: ED50 (the source's name). The gist of the method:
(§1)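 Sulforhodamine B assay run by NCI-validated procedure. Cells grown at 37 °C under humidified 5% CO2 in RPMI-1640 with 25 mM HEPES, […] (w/v) sodium bicarbonate, 10% (v/v) FBS and 100 μg/mL kanamycin. Compounds came from DMSO stocks, with final DMSO ≤ 1% (v/v). Continuous exposure for 72 h. ED50 (μg/mL, 50% cell-number reduction) interpolated from dose-response data. Triplicate tests. Doxorubicin served as positive control.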
(In general: The SRB assay estimates cell density from bound dye.)

The subject of a further test is KB. The test is described as follows: Cytotoxicity against human KB cells assessed as growth inhibition after 72 hrs by SRB assay. It counts as functional. The note with it: Homo sapiens, KB, 72 h; read-out: ED50 (the source's name). The gist of the method: as §1
A short description of test [1]: Cytotoxicity against human KBVIN cells assessed as growth inhibition after 72 hrs by SRB assay. The note with it: Homo sapiens, KBVIN, 72 h; read-out: ED50 (the source's name). It counts as functional. The gist of the method: as §1
Another test deals with A549. In words: Cytotoxicity against human A549 cells assessed as growth inhibition after 72 hrs by SRB assay. The conditions noted are these: Homo sapiens, A549, 72 h; read-out: ED50 (the source's name). In kind it is functional. An outline of the steps:
as §1

The next test has as its system 1A9. The test is described as follows: Cytotoxicity against human 1A9 cells assessed as growth inhibition after 72 hrs by SRB assay. In kind it is functional. The conditions noted are these: Homo sapiens, 1A9, 72 h; read-out: ED50 (the source's name). The gist of the method:
as §1

The test system of the next test is MCF7. In words: Cytotoxicity against human MCF7 cells assessed as growth inhibition after 72 hrs by SRB assay. In kind it is functional. The note with it: Homo sapiens, MCF7, 72 h; read-out: ED50 (the source's name). An outline of the steps: as §1
Test [2] in a line: Cytotoxicity against human U87MG cells assessed as growth inhibition after 72 hrs by SRB assay. In kind it is functional, U-87MG ATCC. The conditions noted are these: Homo sapiens, U-87 MG, 72 h; read-out: ED50 (the source's name). An outline of the steps:
as §1

In the next test the test system is CAKI-1. The test is described as follows: Cytotoxicity against human CAKI-1 cells assessed as growth inhibition after 72 hrs by SRB assay. In kind it is functional. The note with it: Homo sapiens, CAKI-1, 72 h; read-out: ED50 (the source's name). An outline of the steps:
as §1

Test [3] can be described thus: Cytotoxicity against human […] cells assessed as growth inhibition after 72 hrs by SRB assay. In kind it is functional. The conditions noted are these: Homo sapiens, HCT9, 72 h; read-out: ED50 (the source's name). The gist of the method: as §1
In another test the test system is PC-3. In words: Cytotoxicity against human PC3 cells assessed as growth inhibition after 72 hrs by SRB assay. It counts as functional. The note with it: Homo sapiens, PC-3, 72 h; read-out: ED50 (the source's name). An outline of the steps: as §1

Values after ≈ are worked out from the molar mass of the structure shown.

`C[C@@H]1O[C@H](O[C@H]2CC[C@]3(C=O)[C@H]4C[C@@H](O)[C@]5(C)[C@@H](C6=CC(=O)OC6)CC[C@]5(O)[C@@H]4CC[C@]3(O)C2)[C@H](O)[C@H](O)[C@H]1O`: the EC50 worked out at 0.065 mg/L (≈ 0.115 µM) in the test with SK-MEL-2; 0.067 mg/L (≈ 0.118 µM) with KB; 0.061 mg/L (≈ 0.108 µM) in test [1]; 0.013 mg/L (≈ 0.0229 µM) in the test with A549; 0.014 mg/L (≈ 0.0247 µM) in the test with 1A9; 0.018 mg/L (≈ 0.0318 µM) in the test with MCF7. The EC50 was 0.071 mg/L (≈ 0.125 µM) in test [2], 0.015 mg/L (≈ 0.0265 µM) in the test with CAKI-1, 0.066 mg/L (≈ 0.116 µM) in test [3] and 0.05 mg/L (≈ 0.0882 µM) in the test on PC-3.
`C[C@]12CC[C@H]3[C@@H](CC[C@@H]4C[C@@H](O)CC[C@@]43CO)[C@@]1(O)CC[C@@H]2C1=CC(=O)OC1`: the EC50 in the test on SK-MEL-2 was 0.7 mg/L (≈ 1.79 µM); in the test with KB it was 0.45 mg/L (≈ 1.15 µM); in test [1] it was 0.5 mg/L (≈ 1.28 µM); with A549 it was 0.05 mg/L (≈ 0.128 µM); in the test with 1A9 it was 12 mg/L (≈ 30.7 µM); in the test with MCF7 it was 0.21 mg/L (≈ 0.538 µM). Besides, the EC50 amounted to 0.5 mg/L (≈ 1.28 µM) in [2], 0.11 mg/L (≈ 0.282 µM) with CAKI-1, 0.46 mg/L (≈ 1.18 µM) in test [3] and 0.15 mg/L (≈ 0.384 µM) in the test with PC-3.
With `C[C@@H]1O[C@H](O[C@H]2CC[C@@]3(C(=O)O[C@@H]4O[C@H](CO)[C@@H](O)[C@H](O)[C@H]4O)[C@H](CC[C@@H]4[C@@H]3CC[C@]3(C)[C@@H](C5=CC(=O)OC5)CC[C@]43O)C2)[C@H](O)[C@H](O)[C@H]1O` [ANTIAROSIDE F], the EC50 in the test with SK-MEL-2 turned out to be 0.32 mg/L (≈ 0.449 µM); with KB, 1.8 mg/L (≈ 2.53 µM); in test [1], 2.2 mg/L (≈ 3.09 µM); with A549 it was 0.54 mg/L (≈ 0.758 µM); in the test with 1A9, 0.97 mg/L (≈ 1.36 µM); in the test on MCF7, 1.3 mg/L (≈ 1.82 µM). Further, the EC50 in test [2] was 4.5 mg/L (≈ 6.31 µM); with CAKI-1, 1.2 mg/L (≈ 1.68 µM); in test [3] it was 3.4 mg/L (≈ 4.77 µM); in the test on PC-3 it was 0.89 mg/L (≈ 1.25 µM).
On to `C[C@@H]1O[C@H](O[C@H]2CC[C@@H]3[C@H]4CC[C@]5(C)[C@@H](C6=CC(=O)OC6)CC[C@]5(O)[C@@H]4CC[C@]3(O)C2)[C@H](O)[C@H](O)[C@H]1O` [ANTIAROSIDE I], for which the EC50 in the test on SK-MEL-2 is 0.3 mg/L (≈ 0.574 µM); in the test with KB it was 2 mg/L (≈ 3.83 µM); in [1] it was 2.3 mg/L (≈ 4.4 µM); in the test with A549, 0.36 mg/L (≈ 0.689 µM); in the test with 1A9, 0.83 mg/L (≈ 1.59 µM); with MCF7, 1.3 mg/L (≈ 2.49 µM). Besides, the EC50 in [2] turned out to be 3.6 mg/L (≈ 6.89 µM); with CAKI-1 it was 1.1 mg/L (≈ 2.1 µM); in test [3] it was 2.9 mg/L (≈ 5.55 µM); with PC-3, 0.9 mg/L (≈ 1.72 µM).
Take `C[C@@H]1O[C@H](O[C@@H]2CC[C@]3(C=O)[C@H]4CC[C@]5(C)[C@@H](C6=CC(=O)OC6)CC[C@]5(O)[C@@H]4CC[C@]3(O)C2)[C@H](O)[C@H](O)[C@H]1O` [ANTIAROSIDE C]: the EC50 in the test with SK-MEL-2 turned out to be 0.26 mg/L (≈ 0.472 µM); in the test with KB, 1.5 mg/L (≈ 2.72 µM); in test [1], 1.6 mg/L (≈ 2.91 µM); in the test with A549, 0.48 mg/L (≈ 0.872 µM); in the test with 1A9, 0.39 mg/L (≈ 0.708 µM); in the test with MCF7 it was 1.4 mg/L (≈ 2.54 µM). In addition, the EC50 turned out to be 1.7 mg/L (≈ 3.09 µM) in [2], 0.32 mg/L (≈ 0.581 µM) in the test with CAKI-1, 1.5 mg/L (≈ 2.72 µM) in test [3] and 0.42 mg/L (≈ 0.763 µM) in the test with PC-3.
On to `C[C@]12[C@H](O)C[C@H]3[C@@H](CC[C@]4(O)CCCC[C@]34C=O)[C@@]1(O)CC[C@@H]2C1=CC(=O)OC1` [ANTIARIGENIN], for which the EC50 came out at 0.41 mg/L (≈ 1.01 µM) in the test on SK-MEL-2; 5.3 mg/L (≈ 13.1 µM) in the test on KB; 5.1 mg/L (≈ 12.6 µM) in test [1]; 0.59 mg/L (≈ 1.46 µM) in the test on A549; 0.12 mg/L (≈ 0.297 µM) with 1A9; 1.3 mg/L (≈ 3.21 µM) in the test with MCF7. The EC50 in [2] worked out at 4.6 mg/L (≈ 11.4 µM); in the test with CAKI-1 it was 1.3 mg/L (≈ 3.21 µM); in test [3], 4.5 mg/L (≈ 11.1 µM); in the test with PC-3, 1.2 mg/L (≈ 2.97 µM).
Turning to `CC1(C)Oc2ccc3ccc(=O)oc3c2[C@@H](O[C@@H]2O[C@H](CO)[C@@H](O)[C@H](O)[C@H]2O)[C@@H]1O`, the EC50 with KB amounted to 5.8 mg/L (≈ 13.7 µM); in test [1], 4.1 mg/L (≈ 9.66 µM); in the test on A549, 1.2 mg/L (≈ 2.83 µM); in the test on MCF7, 3.1 mg/L (≈ 7.3 µM); in [2] it was 7.4 mg/L (≈ 17.4 µM).
For the molecule `C[C@@H]1O[C@H](O[C@H]2CC[C@]3(C(=O)O)[C@H]4C[C@@H](O)[C@]5(C)[C@@H](C6=CC(=O)OC6)CC[C@]5(O)[C@@H]4CC[C@]3(O)C2)[C@H](O)[C@H](O)[C@H]1O` [ANTIAROSIDE G], the values for the EC50 in the test on A549 and with MCF7 were 5.3 mg/L (≈ 9.1 µM) and 17.5 mg/L (≈ 30 µM), respectively.

The values are drawn from ChEMBL document CHEMBL3120107, “Cytotoxic cardiac glycosides and coumarins from Antiaris toxicaria” (2014).
